Experimental findings from ChEMBL document CHEMBL2417545, “6-methoxy-7-benzofuranoxy and 6-methoxy-7-indolyloxy analogues of 2-[2-(2,6-Dimethoxyphenoxy)ethyl]aminomethyl-1,4-benzodioxane (WB4101):1 discovery of a potent and selective α1D-adrenoceptor antagonist” (J Med Chem, 2013) are described below.

What is called Ki is the equilibrium dissociation constant of an inhibitor or competing ligand from its target. Lower therefore signals a stronger hold on the target.

The structures appear in SMILES notation.

The target in experiment [1] is T1, 5-hydroxytryptamine receptor 1A (Rattus norvegicus, UniProt P19327).
T1 sequence (P19327 whole entry): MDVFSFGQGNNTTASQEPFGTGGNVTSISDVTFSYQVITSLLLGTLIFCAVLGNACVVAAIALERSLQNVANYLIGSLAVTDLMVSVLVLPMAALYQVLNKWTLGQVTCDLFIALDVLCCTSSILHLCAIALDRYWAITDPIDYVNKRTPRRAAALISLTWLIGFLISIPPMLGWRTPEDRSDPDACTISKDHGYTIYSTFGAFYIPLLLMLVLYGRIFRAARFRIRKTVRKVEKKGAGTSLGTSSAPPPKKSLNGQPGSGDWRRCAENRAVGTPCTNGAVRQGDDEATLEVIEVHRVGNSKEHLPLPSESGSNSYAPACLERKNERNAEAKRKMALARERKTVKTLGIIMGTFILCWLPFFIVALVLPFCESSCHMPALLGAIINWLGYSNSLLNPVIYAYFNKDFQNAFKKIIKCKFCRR
Kind of experiment: Displacement of [3H]-8-OHDPAT from 5-HT1A receptor in rat hippocampal membranes after 30 mins. The experiment is classed as cell membranes, Hippocampus, Membrane.

Experiment [2] concerns the target T2, Alpha-1B adrenergic receptor (Homo sapiens, UniProt P35368).
T2 sequence (P35368 whole entry): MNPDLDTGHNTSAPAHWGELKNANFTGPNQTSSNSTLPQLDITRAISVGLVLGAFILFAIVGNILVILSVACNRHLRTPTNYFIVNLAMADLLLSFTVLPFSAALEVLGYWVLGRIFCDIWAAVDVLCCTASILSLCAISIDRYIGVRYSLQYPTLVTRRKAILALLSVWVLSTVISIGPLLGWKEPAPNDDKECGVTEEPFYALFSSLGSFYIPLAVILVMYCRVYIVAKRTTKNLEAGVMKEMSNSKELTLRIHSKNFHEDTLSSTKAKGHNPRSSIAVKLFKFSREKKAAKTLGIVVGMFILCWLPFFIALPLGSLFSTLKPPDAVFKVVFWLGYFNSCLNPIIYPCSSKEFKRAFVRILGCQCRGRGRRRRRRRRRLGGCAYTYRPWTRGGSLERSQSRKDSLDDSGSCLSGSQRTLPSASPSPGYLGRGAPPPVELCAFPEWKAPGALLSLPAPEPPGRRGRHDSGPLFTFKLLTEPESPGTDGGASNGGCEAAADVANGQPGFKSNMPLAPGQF
As to the kind of experiment: Displacement of [3H]prazosin from human alpha-1B adrenoreceptor expressed in CHO cells after 30 mins. The experiment is classed as cell-based. An outline of the steps:
(§1)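 Membranes from CHO cells expressing each α₁-AR subtype, incubated 30 min at 25 °C in 50 mM Tris HCl pH 7.7 with 10 μM pargyline and 0.1% ascorbic acid, plus 0.5 nM [³H]prazosin and varying test compound concentrations. Nonspecific binding was defined with 1 μM prazosin.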

Experiment [3] addresses T3, Alpha-1D adrenergic receptor (Homo sapiens, UniProt P25100).
T3 sequence (P25100 whole entry): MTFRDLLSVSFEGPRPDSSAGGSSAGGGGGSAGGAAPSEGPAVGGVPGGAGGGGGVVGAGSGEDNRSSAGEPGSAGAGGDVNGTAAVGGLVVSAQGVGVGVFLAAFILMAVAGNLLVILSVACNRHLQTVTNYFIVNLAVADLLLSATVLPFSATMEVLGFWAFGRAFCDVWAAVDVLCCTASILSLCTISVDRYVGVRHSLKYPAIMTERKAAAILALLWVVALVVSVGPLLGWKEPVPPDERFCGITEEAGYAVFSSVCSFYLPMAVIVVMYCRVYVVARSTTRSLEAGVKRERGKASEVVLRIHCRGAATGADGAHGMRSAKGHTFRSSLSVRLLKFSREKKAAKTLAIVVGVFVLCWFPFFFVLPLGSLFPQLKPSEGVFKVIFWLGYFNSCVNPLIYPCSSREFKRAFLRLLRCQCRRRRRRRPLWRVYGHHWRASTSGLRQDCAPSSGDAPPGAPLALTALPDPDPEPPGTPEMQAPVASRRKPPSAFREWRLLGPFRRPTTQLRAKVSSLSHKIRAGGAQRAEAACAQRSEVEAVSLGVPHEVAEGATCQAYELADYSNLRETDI
As to the kind of experiment: Displacement of [3H]prazosin from human alpha-1D adrenoreceptor expressed in CHO cells after 30 mins. The format is cell-based. An outline of the steps:
as §1

Experiment [4] deals with T4, Alpha-1A adrenergic receptor (Homo sapiens, UniProt P35348).
T4 sequence (P35348 whole entry): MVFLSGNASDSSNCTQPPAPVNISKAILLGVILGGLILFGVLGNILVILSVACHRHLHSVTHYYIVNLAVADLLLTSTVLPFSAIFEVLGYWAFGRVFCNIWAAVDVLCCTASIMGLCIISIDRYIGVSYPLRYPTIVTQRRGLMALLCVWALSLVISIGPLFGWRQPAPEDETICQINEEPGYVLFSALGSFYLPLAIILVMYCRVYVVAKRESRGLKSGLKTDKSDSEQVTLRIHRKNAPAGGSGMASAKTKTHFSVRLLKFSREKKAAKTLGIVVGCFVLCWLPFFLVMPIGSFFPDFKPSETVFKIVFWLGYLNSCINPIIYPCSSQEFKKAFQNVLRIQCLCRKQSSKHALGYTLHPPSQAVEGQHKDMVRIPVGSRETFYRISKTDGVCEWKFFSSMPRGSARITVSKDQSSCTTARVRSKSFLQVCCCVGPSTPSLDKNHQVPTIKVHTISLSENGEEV
Kind of experiment: Displacement of [3H]prazosin from human alpha-1A adrenoreceptor expressed in CHO cells after 30 mins. The experiment is classed as cell-based. In a few lines: as §1

Take `COc1ccc2c(c1OCCNC[C@@H]1COc3ccccc3O1)NCC2`: the inhibition constant Ki is 219 nM in experiment [1], 372 nM in experiment [2], 83.2 nM in experiment [3] and 31.6 nM in experiment [4].

Consider `COc1ccc2c(c1OCCNC[C@@H]1COc3ccccc3O1)OCC2`, for which the Ki was 162 nM in experiment [1], 162 nM in experiment [2], 18.2 nM in experiment [3] and 17 nM in experiment [4].

As to `COc1ccc2ccoc2c1OCCNC[C@@H]1COc2ccccc2O1`, the Ki in experiment [1] was 11 nM; in experiment [2] it was 126 nM; in experiment [3] it was 18.2 nM; in experiment [4], 9.12 nM.

`COc1ccc2cc[nH]c2c1OCCNC[C@@H]1COc2ccccc2O1`: the inhibitory constant (Ki) in experiment [1] was 1700 nM; in experiment [2] it was 1910 nM; in experiment [3], 1350 nM; in experiment [4], 437 nM.
